Experimental data reported in ChEMBL document CHEMBL4004786, “Nanomolar Antimalarial Agents against Chloroquine-Resistant Plasmodium falciparum from Medicinal Plants and Their Structure-Activity Relationships” (J Nat Prod, 2017).

What was measured:
[1] = Selectivity index, ratio of IC50 for human WI38 cells to IC50 for chloroquine-resistant Plasmodium falciparum Dd2; format: toxicity; settings: read-out: Ratio IC50
WI-38 = assay: Cytotoxicity against human WI38 cells after 24 hrs by resazurin assay; settings: WI-38, 24 h
Plasmodium falciparum = assay: Antimalarial activity against chloroquine-resistant Plasmodium falciparum Dd2 assessed as parasite growth inhibition after 72 hrs by SYBR Green 1 assay; format: functional; settings: Dd2, 72 h
In short: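 Viability was read by SYBR Green I DNA quantitation and normalized to DMSO-treated untreated controls. IC50 came from nonlinear regression, averaging at least three independent experiments run in triplicate, with standard deviations.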

## C/C=C(\C)C(=O)OC[C@]1(O)[C@H]2C[C@H]2[C@]2(C)[C@@H]3CC4=C5[C@H](/C(=C(/C)C(=O)OC)C(=O)[C@H](O)[C@@]5(C)[C@@H]5C[C@H]45)[C@@]34OC(=O)C(COC(C)=O)=C4C[C@@H]12
[1]
  selectivity ratio: 12
WI-38
  IC50: 160 nM
Plasmodium falciparum
  IC50: 13 nM

## COC(=O)CCC(=O)OCC1=C2C[C@H]3[C@](O)(COC(=O)/C=C(\C)CO)[C@H]4C[C@H]4[C@]3(C)[C@@H]3CC4=C5[C@H](/C(=C(\C)C(=O)OC)C(=O)[C@H](O)[C@@]5(C)[C@@H]5C[C@H]45)[C@]23OC1=O
[1]
  selectivity ratio: 4900
WI-38
  IC50: 5390 nM
Plasmodium falciparum
  IC50: 1.1 nM

## C/C=C(\C)C(=O)OC[C@]1(O)[C@H]2CC3=C(CO)C(=O)O[C@@]34[C@@H]3C5=C(C[C@H]4[C@@]2(C)[C@@H]2C[C@@H]21)[C@H]1C[C@H]1[C@]5(C)[C@@H](O)C(=O)/C3=C(\C)C(=O)OC
[1]
  selectivity ratio: 37
WI-38
  IC50: 770 nM
Plasmodium falciparum
  IC50: 21 nM

## COC(=O)/C(C)=C1\C(=O)[C@H](O)[C@]2(C)C3=C(C[C@@H]4[C@]5(OC(=O)C(C)=C5C[C@H]5[C@](O)(COC(=O)/C=C(\C)CO)[C@H]6C[C@H]6[C@]45C)[C@H]31)[C@H]1C[C@H]12
[1]
  selectivity ratio: 46
WI-38
  IC50: 4450 nM
Plasmodium falciparum
  IC50: 96 nM

## COC(=O)/C(C)=C1\C(=O)[C@H](O)[C@]2(C)C3=C(C[C@@H]4[C@]5(OC(=O)C(COC(=O)C[C@H](O)C(=O)OC)=C5C[C@H]5[C@](O)(COC(=O)/C(C)=C/CO)[C@H]6C[C@H]6[C@]45C)[C@H]31)[C@H]1C[C@H]12
[1]
  selectivity ratio: 561
WI-38
  IC50: 4040 nM
Plasmodium falciparum
  IC50: 7.2 nM

## COC(=O)/C(C)=C1\C(=O)[C@H](O)[C@]2(C)C3=C(C[C@@H]4[C@]5(OC(=O)C(CO)=C5C[C@H]5[C@](O)(COC(C)=O)[C@H]6C[C@H]6[C@]45C)[C@H]31)[C@H]1C[C@H]12
[1]
  selectivity ratio: 100
WI-38
  IC50: 10000 nM
Plasmodium falciparum
  IC50: 100 nM

## COC(=O)/C(C)=C1/C(=O)[C@H](O)[C@]2(C)C3=C(C[C@@H]4[C@]5(OC(=O)C6=C5C[C@H]5[C@](O)(COC(=O)/C=C(\C)COC(=O)CCC(=O)OC6)[C@H]6C[C@H]6[C@]45C)[C@H]31)[C@H]1C[C@H]12
[1]
  selectivity ratio: 27
WI-38
  IC50: 1240 nM
Plasmodium falciparum
  IC50: 46 nM

## C=C1C(=O)O[C@]23C4=C5C(=O)[C@H](O)[C@]6(C)C4=C(C[C@H]2[C@]2(C)C(C[C@]13[C@]5(C)C(=O)OC)[C@](O)(COC(=O)/C(C)=C/COC(=O)CCC(=O)OC)[C@H]1C[C@H]12)[C@H]1C[C@H]16 (stereo not given in full)
[1]
  selectivity ratio: 157
WI-38
  IC50: 15500 nM
Plasmodium falciparum
  IC50: 99 nM

## COC(=O)/C(C)=C1\C(=O)[C@H](O)[C@]2(C)C3=C(C[C@@H]4[C@]5(OC(=O)C6=C5C[C@H]5[C@](O)(COC(=O)/C(C)=C/COC(=O)CCC(=O)OC6)[C@H]6C[C@H]6[C@]45C)[C@H]31)[C@H]1C[C@H]12 [SHIZUKAOL B]
[1]
  selectivity ratio: 619
WI-38
  IC50: 16700 nM
Plasmodium falciparum
  IC50: 27 nM

## COC(=O)/C(C)=C1\C(=O)[C@H](O)[C@]2(C)C3=C(C[C@@H]4[C@]5(OC(=O)C6=C5C[C@H]5[C@](O)(COC(=O)/C=C(\C)COC(=O)CCC(=O)OC6)[C@H]6C[C@H]6[C@]45C)[C@H]31)[C@H]1C[C@H]12 [SHIZUKAOL F]
[1]
  selectivity ratio: 21
WI-38
  IC50: 230 nM
Plasmodium falciparum
  IC50: 11 nM
